Results reported in the EternaBench riboswitch data.

Test system: MS2 coat protein
Assay: apparent Kd, MS2 coat protein; higher = weaker binding; RNA-MaP array; FMN 200 µM where present
In short: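 The apparent Kd is reported as the median of filtered per-cluster binding-curve fits. To get these curves, designs transcribed by stalled E. coli RNA polymerase on Illumina sequencing-chip clusters were titrated with SNAP-549-labelled MS2 coat protein from 0.7 or 1.5 nM, doubling to 3 µM. Titrations were run without and then with constant ligand in 100 mM Tris-HCl pH 7.5, 80 mM KCl, 4 mM MgCl2, BSA, DTT, yeast tRNA and Tween-20, and green signal was normalised to red-channel RNA signal and control-cluster median Fmax.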

[1] = designed as: OFF switch for flavin mononucleotide, no ligand
[2] = ligand present: flavin mononucleotide, designed as: OFF switch for flavin mononucleotide
[3] = designed as: ON switch for flavin mononucleotide, no ligand
[4] = ligand present: flavin mononucleotide, designed as: ON switch for flavin mononucleotide

Row | Sequence | apparent Kd [1] | apparent Kd [2] | apparent Kd [3] | apparent Kd [4]
1 | AUGCUUCACACAGGAUAUACAUGAGGAUCACCCAUGUGUCCACCGUAGCUGACACGAGCUACGCUGUAGAAGGGUGUGAAGCAU | 19.3 nM | 52.8 nM |  | 
2 | AUGCUUCACACAGGAUAUACAUGAGGAUCACCCAUGUGUCCUCCGUAGCUGACACGAGCUACGCGGUAGAAGGGUGUGAAGCAU | 91 nM | 698 nM |  | 
3 | AUGGGUUAAGGAGGAUAUAGAGGGAGAAGUAAACAUGAGGAUCACCCAUGUAUUUAAUUAGUUUACUAGAAGGCUUGUGAUUGU |  |  | 33.6 nM | 41.5 nM
4 | AUGUAGUACGUAGGAUAUCAAUGAGGAUCACCCUGAGAAGGACGUGAGGACAUGAGGAUCACCCAUGUGGAUCACCCAUGUCAU | 173 nM | 142 nM |  | 
5 | AUUAAACAUGAGGAUCACCCAUGUAAUAUUAUGGGAGGAUAUGCGAAUUUAAUUAAUUAAGCAGAAGGCCUAAUUA |  |  | 108 nM | 19 nM
6 | AUUAAACAUGAGGAUCACCCAUGUCAACAAAGUCGAGGAUAUGGGCAAAUAAAAUAAGAACCAGAAGGCGACUAAU |  |  | 22.8 nM | 16 nM
7 | AUUAAUUAAUUAAUACAUGAGGAUCACCCAUGUAAUAAGAUCAAGGAUAUCAGCUCGUUUAGAGCUGAGAAGGUGAUCACAUGU |  |  | 617 nM | 214 nM
8 | AUUACAUGAGGAUCACCCAUGUACAGAACGUUUCAAUACAGUGAGGAUAUACGAAAUGUAGGAACGUAGAAGGCACUGGGUACA |  |  | 181 nM | 65.8 nM
9 | AUUACCACGGUAAGGAUAUUGUACGCAGCAUGCGUUAAGAAGGUACAUGAGGAUCACCCAUGUCUUCCGGUAGC | 20.5 nM | 21.2 nM |  | 
10 | AUUAGACAUGAGGAUCACCCAUGUAGGCAGUCAUGAGGAUAUGGACAAGGUGCUCAAGGUCCAGAAGGCAUACGCC |  |  | 29.3 nM | 18.5 nM
11 | AUUAUACAUGAGGAUCACCCAUGUAAUUAAUUAAUUAAGAUCAAGGAUAUCAGCUCGAAUAGAGCUGAGAAGGUGAUCACAUGU |  |  | 330 nM | 287 nM
12 | AUUAUAUAGAGAGGAUAUAGAAUAUUAUUUUAACAUGAGGAUCACCCAUGUAACCUUAUGUGUAGCUAGAAGGCUCAUUUAUUA | 42.2 nM | 74.2 nM |  | 
13 | AUUAUUGACGAAGGAUAUGGAUACAUGAGGAUCACCCAUGUAUAAUUUGUGUUCUUAUAUUUGAUCCAGAAGGUCGUUGUUUAU | 35.8 nM | 54.6 nM |  | 
14 | AUUAUUGACGAAGGAUAUGGAUACAUGAGGAUCACCCAUGUAUAUUUUGUGAUCAUAUUUAUGAUCCAGAAGGUCGUUGUUUAU | 37.3 nM | 113 nM |  | 
15 | AUUGUUAAGGUAGGAUAUAGUAAAAUGAUUUAAUUAGAAGGAUCUCACAUGAGGAUCACCCAUGUAAGAGGAUCACCCAUGUAU | 12.9 nM | 9.73 nM |  | 
16 | AUUGUUUAUGUAGGAUAUGCGAGGCGAGCCUAAGCAGAAGGACAUGAGGAUCACCCAUGUAUUGCGGUCUGCGUUCAGAUCGCU | 30.5 nM | 127 nM |  | 
17 | AUUUAGUGCGAGAAGGCGUGGUCACAUGAGGAUCACCCAUGUCAGUACACGAGGAUAUCGAUUCACUGUGUUAAUACAAGUGAC |  |  | 77.9 nM | 6.68 nM
18 | AUUUAUGGCCAGAAGGACAUGAGGAUCACCCAUGUAGGAUAUGGACGAUUUUGCUCGGCGGUUUGUUUAGGAAGCACCGGUGAU |  |  | 21.5 nM | 7.6 nM
19 | AUUUAUGUCAAAGGAUAUAUAAAUAAAUUUAUAACAUGAGGAUCACCCAUGUACUUUAGUAUGAGGUAGAAGGUUGAUAAGAGU |  |  | 47.6 nM | 35.6 nM
20 | AUUUCGUCAGGAUAUCCUAGUAAUUGUUUCAUAUUUUCAUAGGAGAAGGGACAUGAGGAUCACCCAUGUUUGUC | 25.5 nM | 24.5 nM |  | 
21 | AUUUCGUUAGCAGGAUAUGGACAGGCCUGUCCGUAUUGAGACAGUAACAUGAGGAUCACCCAUGUCCAGAAGGGCUCGAAGUAU | 30.2 nM | 43.9 nM |  | 

Row | Sequence | apparent Kd [1] | apparent Kd [2] | apparent Kd [3] | apparent Kd [4]
22 | AUUUCGUUAGCAGGAUAUGGACAGGCCUGUCCGUAUUGAGUCAGUAACAUGAGGAUCACCCAUGUCCAGAAGGGCUCGAAGGGA | 11.2 nM | 12.3 nM |  | 
23 | AUUUUAAUGUCAGGAUAUAUUAGUUUAUAUAUAGUAGAAGGGAUAAUUAUACUCAUGUACAUGAGGAUCACCCAUGUUAAAUAA |  |  | 216 nM | 79.1 nM
24 | AUUUUAUAAUAGAAGGUAGACUUCAUGAGGAUCACCCAUGUGUUGGUACUAAGGAUAUGUAAUAACAUGAGGAUCACCCAUGUU |  |  | 16.1 nM | 15.2 nM
25 | AUUUUGUCAGGAUAUGAGUAGUAGGACGAAAGUGUUAUUAUUUAGAAGGGACAUGAGGAUCACCCAUGUUUUCC | 12.7 nM | 16.7 nM |  | 
26 | AUUUUGUCAGGAUAUGAUUAGUAGGAUGAGAGUGCUACUACUUAGAAGGGACAUGAGGAUCACCCAUGUAUUCC | 16.8 nM | 20 nM |  | 
27 | AUUUUGUGAGGAUAUGUGGCUUCGAUCGUAAAAUCGAGGCUACAGAAGGCACAUGAGGAUCACCCAUGUUCCUA | 19 nM | 205 nM |  | 
28 | CAAAACAUCUCCGUGUUUGUCGAACAUGAGGAUCACCCAUGUAGAAGGCGCUUCGCGUCGCGGAGCGAGGAUAUACGCUGGAUG | 11.4 nM | 86.3 nM |  | 
29 | CAAAGACAAGCAGGAUAUCACAUGAGGAUCACCCAUGUCGGGAUCACCUGAGAGUGUUUAUUAAGUGAGAAGGGCUAGAUCACC | 17.6 nM | 31.2 nM |  | 
30 | CAAGGCGGUGAAGGAUAUACACGGGCGUUGCCAAACAUGAGGAUCACCCAUGUAGAAGGUCACCCUGAGAAGGCUUUAUGCCAU | 382 nM | 45.2 nM |  | 
31 | CAAUUUAUAACAGGAUAUAUAAUACAAUGAUUAAUAGAAGGGUUUAAUACAUGAGGAUCACCCAUGUCAUGUGUCAUAAUUACC | 40.1 nM | 32 nM |  | 
32 | CACAACCAGGGAGGAUAUACAUGAGGAUCACCCAUGUUCGGCUCCCAUGCAGGAUGCCGUCCCGUGUAGAAGGCCCAGCGAUAG | 9.91 nM | 32.2 nM |  | 
33 | CACAAGAAAGUCGAACCGCUAUCUAGAAGGACAACAUGACAACAUGAGGAUCACCCAUGUCAUAUGUAGGAUAUGGAUGGUGGG | 8.94 nM | 9.14 nM |  | 
34 | CACAAGAAAGUCGAAGGUUGAAGUAGAAGGUCUACAACAUGACAUGAGGAUCACCCAUGUGCUAAGAAGGAUAUGCUUUAAUCG | 8.71 nM | 7.12 nM |  | 
35 | CACAGGGAUUCAGGAUAUAUUAGCCGAGGCCGCGUAGAAGGGAAAUCCUGACAUGAGGAUCACCCAUGUUAACCCACUUUUCAU |  |  | 28.1 nM | 28.4 nM
36 | CACAUGAGGAUCACCCAUGUACUUAAUAUAAAUGUCAGAACCAGAAGGACCAGUUGAUUUGACCGGUAGGAUAUGGGCGGACCG |  |  | 18.1 nM | 6.89 nM
37 | CACAUUUUAACAGGAUAUGUAAGGUAGCUUAUUAUUGCAUAUACAAUUAUUACAGAAGGGUUAUACAUGAGGAUCACCCAUGUG |  |  | 22.8 nM | 17.1 nM
38 | CACCCACAUGAGGAUCACCCAUGUGAGGAUAUGAUACUAUGUACUUCGGUACAUAGUAUCAGAAGGCACAGGUG | 32 nM | 106 nM |  | 
39 | CACCGUUAAGGAGGAUAUCGUACAUGAGGAUCACCCAUGUAAUAAAUGAGAAUUUCGGAUGUAUGCGAGAAGGCCUAAAUCGGC | 49.5 nM | 42 nM |  | 
40 | CACCGUUAGCGAGGAUAUCGUACAUGAGGAUCACCCAUGUAAUAAAUGAGAAUUUCGGAUGUAUGCGAGAAGGCGCGAAUCGGC | 52.9 nM | 40.6 nM |  | 
41 | CACGAGCUAGGAUAUACAUGAGGAUCACCCAUGUAAGUCAUGCGGUCACAUCUGACAGGUAGAAGGAGCGCGUC | 39.3 nM | 126 nM |  | 
